# NPY Y2 blocker: NPY-Y2 receptor antagonists, primary screen, cell-based; NPY-Y2 expressing cells, antagonist mode; inhibition, % at 2.7 µM; AID 793, 2007; 140,000 compounds, 0.99% hits;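 also: 0% = vehicle with agonist challenge and 100% = reference antagonist with challenge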
# NPY1 pot ag: NPY-Y1 receptor potentiators or agonists, primary screen, cell-based; Neuropeptide Y receptor type 1 (Homo sapiens), P25929; NPY-Y1 expressing cells, potentiator/agonist activation; activation, % at 3.6 µM; 220,000 compounds, 0.37% hits; AID 1304, 2008; in the data active = activation above about 33%, passing the limit was not always enough;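 also: cells stimulated with NPY at EC10 then isoproterenol at EC100; 0% = low agonist plus stimulus and 100% = saturating agonist plus stimulus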
# Target sequence (P25929 whole entry, looked up): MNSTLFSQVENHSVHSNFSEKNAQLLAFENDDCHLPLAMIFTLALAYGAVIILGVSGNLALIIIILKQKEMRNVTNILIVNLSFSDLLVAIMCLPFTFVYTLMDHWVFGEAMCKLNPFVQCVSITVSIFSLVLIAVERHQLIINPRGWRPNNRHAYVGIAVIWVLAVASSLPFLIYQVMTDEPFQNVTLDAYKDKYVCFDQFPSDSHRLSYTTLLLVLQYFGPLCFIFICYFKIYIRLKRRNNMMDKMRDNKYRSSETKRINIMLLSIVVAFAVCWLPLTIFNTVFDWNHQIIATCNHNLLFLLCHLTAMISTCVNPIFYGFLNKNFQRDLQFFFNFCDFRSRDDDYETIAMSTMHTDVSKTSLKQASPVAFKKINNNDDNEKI
# NPY-Y1 antag: NPY-Y1 receptor antagonists, primary screen, cell-based; Neuropeptide Y receptor type 1 (Homo sapiens), P25929; HEK293-CNG Y1 cells, membrane potential fluorescence; NPY at EC95, then isoproterenol; inhibition, % at 3.6 µM; 200,000 compounds, 1% hits;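 active = inhibition above the campaign mean inhibition of all tested compounds plus 3 SD, cut at about 20% in these data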;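 also: 0% = DMSO wells given NPY plus isoproterenol and 100% = isoproterenol alone without NPY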
#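 Material: HEK293 Y1/CNG channel cell line; also added: NPY (25 nM), isoproterenol (1 µM), Ro 20-1724 (25 µM); doses: one concentration, 3.6 µM, in 0.4% DMSO; schedule: compound incubation 1 h at room temperature, readout 45 min post-stimulation; technique: membrane potential fluorescence; measure: fluorescence ratio normalized to % inhibition between controls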
# NPY2 pot ag: NPY-Y2 potentiators or agonists, primary screen, cell-based. 220,000 compounds, 0.45% hits. activation, % at 3.6 µM. Neuropeptide Y receptor type 2 (Homo sapiens), P49146. cells expressing NPY-Y2, potentiator/agonist read-out; in the data active = activation above about 27%;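 also: cells stimulated with NPY near EC25 plus isoproterenol at EC100; 0% = vehicle plus submaximal agonist and 100% = vehicle plus saturating agonist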
# NPY1 antag conf: NPY-Y1 receptor antagonists, retest of hits, confirmation, HEK293-CNG cells, membrane potential fluorescence, triplicate | 1,200 compounds, 21% hits | shares compounds with NPY-Y1 antag | inhibition, % at 3.6 µM | cAMP; NPY challenge against isoproterenol-raised cAMP; in the data active = inhibition above about 20%;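 also: 0% = vehicle with agonist plus stimulus and 100% = stimulus alone without agonist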
# NPY2 antag ctr: NPY-Y2 receptor antagonists, selectivity check, confirmation, counter-screen for NPY-Y1 antagonist project, HEK293-CNG cells, membrane potential fluorescence, triplicate; shares compounds with NPY-Y1 antag; antagonism; cells given NPY, then isoproterenol; inhibition, % at 3.6 µM; 1,200 compounds, 28% hits; AID 1255, 2008;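 also: 0% = DMSO with agonist challenge and 100% = reference antagonist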
# Numbers without * were called inactive; . = not tested or not shown. This is a sample that favours compounds with a hit; in the whole collection about 1.8% have one here. Rule as the data show it, unless noted: active = inhibition above about 17%; inactive = the rest.
SMILES,NPY Y2 blocker,NPY1 pot ag,NPY-Y1 antag,NPY2 pot ag,NPY1 antag conf,NPY2 antag ctr
OCC1(CCc2ccccc2)CCN(Cc2cc(F)ccc2-n2cccn2)CC1,.,-12.2,23.4*,-20.4,13.8,11.1
COC(=O)[C@@]1(Cc2ccc(F)cc2)[C@H]2c3cc(C(=O)N(C)C)n(Cc4ccc(OC(F)(F)F)cc4)c3C[C@H]2CN1C(=O)c1ccccc1,15.8,-5.9,34.9*,14.4,9.3,4.2
CC(C)c1nc2sc3c(SCC(N)=O)ncnc3c2c2c1CCC2,.,-17.9,.,-21.0,.,.
CCC(C)c1ccccc1NC(=O)CN1CCN(C/C=C/c2ccccc2)CC1 (stereo unspecified),12.6,-17.6,0.0,-6.1,.,.
CCC(=O)Nc1cccc(-c2nc3ccccc3o2)c1,1.8,20.2,9.3,3.7,.,.
Cc1cccc(C)c1OCC(=O)Nc1ccc(N2CCOCC2)cc1,.,4.3,1.2,-5.7,.,.
O=C(Nc1ccccc1N1CCN(c2ccccc2)CC1)c1ccccc1,.,-31.6,41.4*,-30.7,34.1*,20.0*
CCN(CC)CCN(Cc1cc2cc(C)cc(C)c2[nH]c1=O)C(=S)NCc1ccco1,10.9,-81.1,21.0*,-20.5,13.6,14.3
COc1ccc(C2CC(=O)C=C(NCc3ccccc3)C2)cc1 (stereo unspecified),.,-4.2,.,-16.4,.,.
Cc1oc(-c2ccc(Cl)cc2)nc1CN1CCC(C(=O)N2CCN(Cc3ccccc3)CC2)CC1,16.9,-59.1,25.3*,-19.5,20.9*,28.7*
COC(=O)c1cc(-c2ccc(OC)cc2)on1,.,-56.4,12.6,-17.5,.,.
CCOC(=O)Nc1nc(-c2ccccc2)c(C(=O)c2ccccc2)s1,16.2,-19.9,35.9*,-18.1,5.5,21.2*
Clc1cccc(-c2nnc(SCc3nc4ccccc4[nH]3)n2Cc2ccco2)c1,4.0,-26.9,14.1,-36.9,.,.
O=C(Nc1ccc(N2CCCCC2)cc1)c1ccc(F)cc1,2.8,-7.0,0.3,-0.8,.,.
Cc1ccc(NC(=O)COC(=O)c2ccccc2-c2nc3ccccc3s2)c(C)c1,6.0,4.6,4.4,-8.2,.,.
CCOc1ccc(C(CC(=O)O)NC(=O)c2cccs2)cc1OC (stereo unspecified),.,-2.3,-0.1,-12.3,.,.
Cc1ccc([N+](=O)[O-])cc1N=C(c1cccc(Br)c1)N1CCOCC1,4.8,7.2,-2.4,-15.0,.,.
COC(=O)c1[nH]c2c(c1C)C(=O)CCC2,-0.5,-5.0,30.8*,3.8,-3.7,2.2
COC(=O)CN1C(=O)N/C(=C/c2ccccc2OC)C1=O,.,4.2,8.1,2.0,.,.
COc1ccc(Cl)cc1NC(=O)CNc1ccccc1CN(C)C1CCCCC1,.,-17.4,29.1*,-8.3,26.2*,20.1*
CCCNc1nc(N2CCCC2)nc(N2CCCC2)n1,.,-0.9,29.6*,8.3,12.8,10.7
O=C(Nc1ccc(N2CCCCC2)cc1)c1cc([N+](=O)[O-])cc([N+](=O)[O-])c1,.,6.6,3.0,-10.7,.,.
CCOC(=O)c1[nH]c(C)c(C(=O)N2CCN(c3ccccc3)CC2)c1C,4.9,-25.2,2.6,-4.0,.,.
O=C(N/N=C/c1ccco1)c1cc(Br)ccc1OCc1ccccc1,9.6,-52.8,9.8,-18.9,.,.
CCOCCCNC(=O)/C(C#N)=C/c1ccc([N+](=O)[O-])o1,.,-2.1,-1.8,11.4,.,.
SMILES,NPY Y2 blocker,NPY1 pot ag,NPY-Y1 antag,NPY2 pot ag,NPY1 antag conf,NPY2 antag ctr
CN(c1cccc(NC(=O)c2ccc(N(C)S(=O)(=O)c3ccccc3)cc2)c1)S(C)(=O)=O,.,9.2,41.0*,-6.5,1.1,0.5
CCOC(=O)c1c(NC(=O)C2C3CCC(O3)C2C(=O)O)sc(C)c1-c1ccc(F)cc1 (stereo unspecified),0.4,23.7,-2.8,-0.6,.,.
Cc1cc(C(=O)N2CCc3c([nH]c4ccccc34)C2c2cccc(Cl)c2)nn1C (stereo unspecified),.,-17.9,36.3*,-18.8,19.5,61.5*
COc1cc2nc(SCc3ccc(F)cc3)n(Cc3cccs3)c(=N)c2cc1OC,-1.1,12.5,8.3,1.6,.,.
Cc1ccc2nc(NC(=O)CNS(=O)(=O)c3ccc(Br)s3)sc2c1,12.8,-42.1,20.3*,-19.2,6.5,10.6
CCc1ccc(-c2nc(CN3CCC(C(=O)NCCc4ccc(OC)c(OC)c4)CC3)c(C)o2)cc1,13.2,-56.1,28.1*,-24.7,4.3,16.4
NNC(=O)c1cc(-c2ccc(N)cc2)nc2ccc(Br)cc12,.,31.3,.,11.0,.,.
CCOC(=O)c1ccc(Nc2nc(C(=O)OCC)nc3ccccc23)cc1,-0.1,7.7,1.7,-2.9,.,.
CC1Cc2ccccc2N1C(=S)NC(=O)c1ccc(Cl)cc1Cl (stereo unspecified),7.2,-18.1,24.8*,0.7,1.2,2.8
COc1ccc(-c2ccc(CCC(=O)O)n2-c2ccccc2O)cc1,.,-3.5,.,-9.3,.,.
CCN(CC)CCNC(=S)Nc1ccc(F)cc1,.,-22.2,-9.3,1.1,.,.
CC(C)CC(c1nnnn1C(C)C)N1CCN(c2cccc(Cl)c2)CC1 (stereo unspecified),12.8,-2.0,36.6*,-36.5,12.9,5.3
Cc1cc(CN(C)Cc2c(C(=O)N3CCCCCCC3)nc3ccc(Cl)cn23)n[nH]1,.,-2.5,1.0,3.0,.,.
O=C1NC(SCCCF)=N/C1=C/c1ccc(-n2cncn2)cc1,.,13.0,.,-8.9,.,.
CCCc1[nH]n(-c2ccc([N+](=O)[O-])cc2)c(=O)c1C(C)=NCc1ccncc1,.,4.5,.,-16.2,.,.
COC(=O)c1cc2c(ccn2-c2ccc(F)cc2)n1CC(=O)N1CCN(C(=O)c2ccco2)CC1,3.7,-15.3,-1.1,2.8,.,.
Cc1ccc(CNC(=O)c2ccc(NS(=O)(=O)c3c(C)noc3C)cc2)cc1,10.3,-6.8,27.6*,-2.8,10.6,10.1
NC(=O)N/N=C/C=C/c1ccc(F)cc1,.,1.5,.,5.0,.,.
COc1cc(C2=NOC(C(=O)NCc3ccc(F)cc3)C2)cc(OC)c1OC (stereo unspecified),4.9,-26.5,16.3,-22.8,.,.
Cc1ccc(N=Cc2c(O)n(-c3cc(Cl)ccc3N3CCOCC3)c(=O)c3ccccc23)cc1C,5.9,-80.0,22.2*,-33.8,15.2,26.9*
CCc1cc(-c2[nH]ncc2-c2ccc3c(c2)OCO3)c(O)cc1O,0.6,15.6,20.5*,9.8,21.1*,-0.2
CCCCOC(=O)c1ccc(NC(=S)NC(=O)c2c(Cl)cnn2C)cc1,8.0,-36.1,25.2*,-15.4,9.1,12.2
Cc1ccccc1OCC(O)CN1CCN(C)CC1 (stereo unspecified),.,-0.5,0.3,-4.6,.,.
COc1ccc(-c2n(CC(=O)OC3CC(C)CCC3C(C)C)c3ccccc3[n+]2C)cc1 (stereo unspecified),.,-94.9,150.1*,-50.2,134.7*,91.3*
O=C(Nc1ccccc1N1CCOCC1)c1cc(-c2ccncc2)nc2ccccc12,.,-5.9,3.8,-18.2,.,.
CC(C)(C)Nc1nc(N2CCCC2)nc(N2CCCC2)n1,14.6,17.8,18.6,11.2,.,.
O=C(c1ccc2c(c1)N(Cc1cccc(Cl)c1)C(=O)c1ccccc1S2(=O)=O)N1CCN(c2ccccn2)CC1,.,10.5,-4.2,10.8,.,.
O=C1CNC(=S)N1CCc1ccc(O)c(O)c1,.,-16.7,.,-21.0,.,.
O=C(COc1ccccc1)N(CCc1ccccc1)c1nc(-c2ccc(F)cc2)cs1,7.8,-44.8,37.3*,-31.6,12.9,19.4*
O=C(O)c1cc([N+](=O)[O-])ccc1N1CCCCC1,-0.1,-33.7,2.2,-13.5,.,.
